Test results: ChEMBL document CHEMBL4765376, “Discovery of an Orally Available Diazabicyclooctane Inhibitor (ETX0282) of Class A, C, and D Serine β-Lactamases” (J Med Chem, 2020)
pKi: −log10 of the molar value. Values after ≈ are worked out from the molar mass of the structure shown. Active and inactive are the calls of the source. The rule behind the calls is not given here.

What was measured:
[1] = Cmax in Sprague-Dawley rat at 11.6 mg/kg, po by LC/MS/MS analysis; type: ADME, organism-based; design: route oral, dose 11.6 mg/kg; conditions: in vivo
[2] = Oral bioavailability in Sprague-Dawley rat at 10 mg/kg by LC/MS/MS analysis; type: ADME, organism-based; conditions: in vivo
Summary of the method: (§1)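 Jugular vein-cannulated male Sprague Dawley rats (180–200 g, n = 3/route). Intravenous arm: active acid at 10 mg/kg in 0.9% saline, plasma sampled 0.08–8 h. Oral arm: prodrug at a dose equivalent to 10 mg/kg acid in 25:75 PEG 400/WFI, plasma sampled 0.25–24 h. Levels by LC/MS/MS; F = (AUCpo/AUCiv) × 100.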

Escherichia coli [3] = assay: Synergistic antibacterial activity against multidrug-resistant Escherichia coli ARC 2687 infected in CD-1 mouse model of neutropenic thigh infection assessed as reduction in colony forming unit in presence of cefpodoxime at 50 to 100 mg/kg, po administered every 6 hrs interval; type: functional; conditions: dose 50-100 mg/kg
Summary of the method: (§2)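 Female CD-1 mice (20–22 g, 3/arm) made neutropenic with ip cyclophosphamide, 150 mg/kg on day −4 and 100 mg/kg on day −1. Each thigh received an im inoculum of 5.5 × 10^6–1.6 × 10^7 CFU from saline suspension (OD625 0.1, diluted). Dosing began 2 h post-infection, q6h. Oral agents were given in 0.5% HPMC/0.1% Tween 80; meropenem was given sc in water. Thighs were taken at 24 h, homogenized and plated on TSA (35 °C overnight) for CFU counts.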

[4] = Half-life in Sprague-Dawley rat at 11.6 mg/kg, po by LC/MS/MS analysis; type: ADME, organism-based; conditions: in vivo
[5] = AUC in Sprague-Dawley rat at 11.6 mg/kg, po by LC/MS/MS analysis; type: ADME, organism-based; design: dose 11.6 mg/kg; conditions: in vivo
[6] = Toxicity in rat assessed as adverse effect at 400 to 500 mg/kg, po measured for 14 days; type: organism-based; conditions: in vivo, 336 h, dose 400-500 mg/kg, time 14 day
Summary of the method: (§3)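 Fourteen-day GLP toxicology study with daily oral administration; NOAEL determined.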

[7] = Drug metabolism assessed as diamine metabolite formation
[8] = Oral bioavailability in Sprague-Dawley rat at 11.6 mg/kg by LC/MS/MS analysis; type: ADME, organism-based; conditions: in vivo; summary of the method: as §1
Escherichia coli [9] = assay: Synergistic antibacterial activity against multidrug-resistant Escherichia coli ARC 2687 infected in CD-1 mouse model of neutropenic thigh infection assessed as reduction in colony forming unit in presence of cefpodoxime at 10 to 100 mg/kg, po administered every 6 hrs interval; type: functional, organism-based; conditions: dose 10-100 mg/kg; summary of the method: as §2
[10] = Toxicity in dog assessed as adverse effect at 400 to 500 mg/kg, po measured for 14 days; type: organism-based, Canis lupus familiaris; conditions: in vivo, 336 h, dose 400-500 mg/kg, time 14 day; summary of the method: as §3
Escherichia coli [11] = assay: Antibacterial activity against Escherichia coli ARC 6059 drug resistant clinical isolates assessed as reduction in bacterial growth by CLSI based broth dilution method; type: functional
Summary of the method: (§4)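 Broth microdilution per CLSI in cation-adjusted Mueller–Hinton broth against drug-resistant clinical isolates; MIC read as the lowest concentration preventing bacterial growth.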

[12] = Renal clearance in Sprague-Dawley rat at 10 mg/kg, iv by LC/MS/MS analysis; type: ADME, organism-based; conditions: in vivo
Summary of the method: (§5)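 Jugular vein-cannulated male Sprague Dawley rats, 180–200 g, n = 3, given 10 mg/kg iv in 0.9% saline. Formulation pH checked at 4–7. […] Half-life taken from linear regression of the semilog concentration–time plot.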

Klebsiella oxytoca [13] = assay: Synergistic antibacterial activity against Klebsiella oxytoca ARC 5389 carbapenem resistant clinical isolates assessed as MIC for cefpodoxime antibacterial activity by CLSI based broth dilution method (Rvb > 64 ug/ml); type: functional
Klebsiella pneumoniae [14] = assay: Antibacterial activity against Klebsiella pneumoniae ARC 6098 drug resistant clinical isolates assessed as reduction in bacterial growth by CLSI based broth dilution method; type: functional; summary of the method: as §4
Escherichia coli [15] = assay: Antibacterial activity against Escherichia coli ARC 2687 drug resistant clinical isolates assessed as reduction in bacterial growth by CLSI based broth dilution method; type: functional; summary of the method: as §4
[16] = Volume of distribution at steady state in Sprague-Dawley rat at 10 mg/kg, iv by LC/MS/MS analysis; type: ADME, organism-based; conditions: in vivo, read-out: Vdss; summary of the method: as §5
Klebsiella pneumoniae [17] = assay: Synergistic antibacterial activity against Klebsiella pneumoniae ARC 6098 drug resistant clinical isolates assessed as MIC for cefpodoxime antibacterial activity by CLSI based broth dilution method (Rvb > 64 ug/ml); type: functional
[18] = Cmax in Sprague-Dawley rat at 10 mg/kg, iv by LC/MS/MS analysis; type: ADME, organism-based; design: route intravenous, dose 10 mg/kg; conditions: in vivo; summary of the method: as §5
Klebsiella oxytoca [19] = assay: Antibacterial activity against Klebsiella oxytoca ARC 5389 carbapenem resistant clinical isolates assessed as reduction in bacterial growth by CLSI based broth dilution method; type: functional; summary of the method: as §4
Escherichia coli [20] = assay: Antibacterial activity against Escherichia coli ARC 6064 drug resistant clinical isolates assessed as reduction in bacterial growth by CLSI based broth dilution method; type: functional; summary of the method: as §4
[21] = Half-life in Sprague-Dawley rat at 10 mg/kg, iv by LC/MS/MS analysis; type: ADME, organism-based; conditions: in vivo; summary of the method: as §5
[22] = Inhibition of bacterial TEM-1 assessed as equilibrium constant using nitrocefin as chromogenic substrate by absorbance plate reader analysis
Escherichia coli [23] = assay: Synergistic antibacterial activity against Escherichia coli ARC 6077 drug resistant clinical isolates assessed as MIC for cefpodoxime antibacterial activity by CLSI based broth dilution method (Rvb > 64 ug/ml); type: functional
Klebsiella pneumoniae [24] = assay: Antibacterial activity against Klebsiella pneumoniae ARC 6107 carbapenem resistant clinical isolates assessed as reduction in bacterial growth by CLSI based broth dilution method; type: functional; summary of the method: as §4
Klebsiella pneumoniae [25] = assay: Synergistic antibacterial activity against Klebsiella pneumoniae ARC 6107 carbapenem resistant clinical isolates assessed as MIC for cefpodoxime antibacterial activity by CLSI based broth dilution method (Rvb > 64 ug/ml); type: functional
Escherichia coli [26] = assay: Synergistic antibacterial activity against Escherichia coli ARC 6078 drug resistant clinical isolates assessed as MIC for cefpodoxime antibacterial activity by CLSI based broth dilution method (Rvb > 64 ug/ml); type: functional
Klebsiella pneumoniae [27] = assay: Synergistic antibacterial activity against Klebsiella pneumoniae ARC 6088 carbapenem resistant clinical isolates assessed as MIC for cefpodoxime antibacterial activity by CLSI based broth dilution method (Rvb > 64 ug/ml); type: functional
Klebsiella pneumoniae [28] = assay: Antibacterial activity against Klebsiella pneumoniae ARC 6082 drug resistant clinical isolates assessed as reduction in bacterial growth by CLSI based broth dilution method; type: functional; summary of the method: as §4
Escherichia coli [29] = assay: Antibacterial activity against Escherichia coli ARC 6078 drug resistant clinical isolates assessed as reduction in bacterial growth by CLSI based broth dilution method; type: functional; summary of the method: as §4
Klebsiella pneumoniae [30] = assay: Antibacterial activity against Klebsiella pneumoniae ARC 6088 carbapenem-resistant clinical isolates assessed as reduction in bacterial growth by CLSI based broth dilution method; type: functional; summary of the method: as §4
Enterobacter cloacae [31] = assay: Antibacterial activity against Enterobacter cloacae ARC 6055 drug resistant clinical isolates assessed as reduction in bacterial growth by CLSI based broth dilution method; type: functional; summary of the method: as §4
Escherichia coli [32] = assay: Synergistic antibacterial activity against Escherichia coli ARC 6059 drug resistant clinical isolates assessed as MIC for cefpodoxime antibacterial activity by CLSI based broth dilution method (Rvb > 64 ug/ml); type: functional
Enterobacter cloacae [33] = assay: Antibacterial activity against Enterobacter cloacae ARC 6049 drug resistant clinical isolates assessed as reduction in bacterial growth by CLSI based broth dilution method; type: functional; summary of the method: as §4
Escherichia coli [34] = assay: Antibacterial activity against Escherichia coli ARC 6077 drug resistant clinical isolates assessed as reduction in bacterial growth by CLSI based broth dilution method; type: functional; summary of the method: as §4
Citrobacter freundii [35] = assay: Synergistic antibacterial activity against Citrobacter freundii ARC 3518 carbapenem resistant clinical isolates assessed as MIC for cefpodoxime antibacterial activity by CLSI based broth dilution method (Rvb > 64 ug/ml); type: functional
Escherichia coli [36] = assay: Synergistic antibacterial activity against Escherichia coli ARC 6064 drug resistant clinical isolates assessed as MIC for cefpodoxime antibacterial activity by CLSI based broth dilution method (Rvb > 64 ug/ml); type: functional
[37] = Protein binding in Sprague-Dawley rat plasma assessed as fraction unbound at 5 to 100 uM; type: ADME, cell-free; conditions: dose 5-100 µM
Summary of the method: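 Rat plasma protein binding reported as mean percent unbound across 5–100 μM.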

[38] = AUC in Sprague-Dawley rat at 10 mg/kg, iv by LC/MS/MS analysis; type: ADME, organism-based; design: dose 10 mg/kg; conditions: in vivo; summary of the method: as §5
Enterobacter cloacae [39] = assay: Synergistic antibacterial activity against Enterobacter cloacae ARC 6049 drug resistant clinical isolates assessed as MIC for cefpodoxime antibacterial activity by CLSI based broth dilution method (Rvb > 64 ug/ml); type: functional
[40] = Clearance in Sprague-Dawley rat at 10 mg/kg, iv by LC/MS/MS analysis; type: ADME, organism-based; conditions: in vivo; summary of the method: as §5
Citrobacter freundii [41] = assay: Antibacterial activity against Citrobacter freundii ARC 3518 carbapenem resistant clinical isolates assessed as reduction in bacterial growth by CLSI based broth dilution method; type: functional; summary of the method: as §4
Klebsiella pneumoniae [42] = assay: Synergistic antibacterial activity against Klebsiella pneumoniae ARC 6082 drug resistant clinical isolates assessed as MIC for cefpodoxime antibacterial activity by CLSI based broth dilution method (Rvb > 64 ug/ml); type: functional
[43] = Drug excretion in Sprague-Dawley rat urine assessed as unchanged drug at 10 mg/kg, iv by LC/MS/MS analysis; type: ADME, organism-based; conditions: read-out: Drug excretion
Summary of the method: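 Male Sprague Dawley rats, 10 mg/kg iv in 0.9% saline, n = 3. Urine assayed for unchanged parent drug, reported as percent of the administered iv dose.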

Enterobacter cloacae [44] = assay: Synergistic antibacterial activity against Enterobacter cloacae ARC 6055 drug resistant clinical isolates assessed as MIC for cefpodoxime antibacterial activity by CLSI based broth dilution method (Rvb > 64 ug/ml); type: functional
Escherichia coli [45] = assay: In vivo antibacterial activity against multidrug-resistant Escherichia coli ARC 2687 infected in CD-1 mouse model of neutropenic thigh infection assessed as colony forming unit at 600 mg/kg, sc administered at 6 hrs interval relative to pretreatment; type: functional; summary of the method: as §2

## CC1=C[C@@H](C(N)=O)N2C[C@@H]1N(O[C@H](F)C(=O)OC(C)C)C2=O
[1]
  Cmax: 5800 ng/mL
[2]
  bioavailability: 98%
Escherichia coli [3]
  Activity: 1.11 log10CFU/g
[4]
  half-life: 66 min
[5]
  AUC: 7040 ng·h/mL
[6]
  Activity: Non-Toxic
[7]
  Drug metabolism: Metabolite detected
[8]
  bioavailability: 98%
Escherichia coli [9]
  Activity: Active
[10]
  Activity: Non-Toxic

## CC1=C[C@H](C(N)=O)N2C[C@@H]1N(O[C@H](F)C(=O)O)C2=O
Escherichia coli [11]
  MIC: 16 µg/mL (≈ 58.6 µM)
[12]
  CL renal: 13.4 mL/min/kg
Klebsiella oxytoca [13]
  MIC: 0.5 µg/mL
Klebsiella pneumoniae [14]
  MIC: 16 µg/mL (≈ 58.6 µM)
Escherichia coli [15]
  MIC: 0.5 µg/mL (≈ 1.83 µM)
[16]
  Vd: 0.7 L/kg
Klebsiella pneumoniae [17]
  MIC: 0.125 µg/mL
[18]
  Cmax: 17500 ng/mL
Klebsiella oxytoca [19]
  MIC: 16 µg/mL (≈ 58.6 µM)
Escherichia coli [20]
  MIC: 8 µg/mL (≈ 29.3 µM)
[21]
  half-life: 24 min
[22]
  pKi: 9.47
Escherichia coli [23]
  MIC: 0.125 µg/mL
Klebsiella pneumoniae [24]
  MIC: 4 µg/mL (≈ 14.6 µM)
Klebsiella pneumoniae [25]
  MIC: 0.25 µg/mL
Escherichia coli [26]
  MIC: 0.25 µg/mL
Klebsiella pneumoniae [27]
  MIC: 0.125 µg/mL
Klebsiella pneumoniae [28]
  MIC: 64 µg/mL (≈ 234 µM)
Escherichia coli [29]
  MIC: 0.25 µg/mL (≈ 0.915 µM)
Klebsiella pneumoniae [30]
  MIC: 16 µg/mL (≈ 58.6 µM)
Enterobacter cloacae [31]
  MIC: 1 µg/mL (≈ 3.66 µM)
Escherichia coli [32]
  MIC: 0.125 µg/mL
Enterobacter cloacae [33]
  MIC: 1 µg/mL (≈ 3.66 µM)
Escherichia coli [34]
  MIC: 4 µg/mL (≈ 14.6 µM)
Citrobacter freundii [35]
  MIC: 0.13 µg/mL
Escherichia coli [36]
  MIC: 0.5 µg/mL
[37]
  fraction unbound: 91%
[7]
  Drug metabolism: Metabolite detected
[38]
  AUC: 7190 ng·h/mL
Enterobacter cloacae [39]
  MIC: 0.125 µg/mL
[40]
  clearance: 23.1 mL/min/kg
Citrobacter freundii [41]
  MIC: 0.25 µg/mL (≈ 0.915 µM)
Klebsiella pneumoniae [42]
  MIC: 0.125 µg/mL
[43]
  dose excreted: 60%
Enterobacter cloacae [44]
  MIC: 0.125 µg/mL

## C[C@@H](O)[C@H]1C(=O)N2C(C(=O)O)=C(S[C@@H]3CN[C@H](C(=O)N(C)C)C3)[C@H](C)[C@H]12 [MEROPENEM]
Escherichia coli [45]
  Activity: -1.46 log10CFU/g
